What all share (conditions): stereoisomer not certain
The target in test [1] is T1, UniProt Q8VF43.
T1 sequence (whole entry): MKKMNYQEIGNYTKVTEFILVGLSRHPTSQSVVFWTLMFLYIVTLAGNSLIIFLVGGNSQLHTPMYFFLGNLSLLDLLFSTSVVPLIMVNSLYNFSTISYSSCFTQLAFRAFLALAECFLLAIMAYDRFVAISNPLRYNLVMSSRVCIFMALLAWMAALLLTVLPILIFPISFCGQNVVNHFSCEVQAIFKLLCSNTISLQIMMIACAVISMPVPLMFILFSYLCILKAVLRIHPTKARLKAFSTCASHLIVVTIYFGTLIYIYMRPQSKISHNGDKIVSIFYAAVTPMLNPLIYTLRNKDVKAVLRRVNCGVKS
A digest of the protocol:
(§1)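 Each entry records the cell line, G-protein, co-transfected protein and tags used. Methods varied with the source, often transient luciferase assays in mammalian cell lines. A receptor–molecule pair is called responsive (active) if the original authors judged its signal statistically different from baseline and non-responsive (inactive) otherwise.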

Test [2] concerns the target T2, UniProt Q8VF52.
T2 sequence (whole entry): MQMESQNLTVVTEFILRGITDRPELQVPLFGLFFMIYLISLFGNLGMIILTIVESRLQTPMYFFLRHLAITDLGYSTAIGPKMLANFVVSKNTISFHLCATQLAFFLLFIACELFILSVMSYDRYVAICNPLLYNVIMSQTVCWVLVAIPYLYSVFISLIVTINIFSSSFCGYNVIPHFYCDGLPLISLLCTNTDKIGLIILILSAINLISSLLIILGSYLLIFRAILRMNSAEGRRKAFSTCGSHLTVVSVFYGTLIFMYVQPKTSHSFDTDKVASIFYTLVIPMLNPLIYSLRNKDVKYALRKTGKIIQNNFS
A digest of the protocol: as §1

Test [3] has as its target T3, UniProt Q8VFM8.
T3 sequence (whole entry): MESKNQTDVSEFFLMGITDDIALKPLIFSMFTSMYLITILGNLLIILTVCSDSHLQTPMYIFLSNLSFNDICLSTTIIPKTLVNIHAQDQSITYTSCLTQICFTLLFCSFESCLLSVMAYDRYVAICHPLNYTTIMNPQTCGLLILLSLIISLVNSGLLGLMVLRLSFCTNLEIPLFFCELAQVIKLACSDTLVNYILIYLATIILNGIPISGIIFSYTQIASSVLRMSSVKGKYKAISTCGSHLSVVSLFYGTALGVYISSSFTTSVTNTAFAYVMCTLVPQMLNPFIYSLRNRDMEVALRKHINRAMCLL
A digest of the protocol:
as §1

The values that follow come from the M2OR odorant receptor database.

Each structure is given as a SMILES string.

Regarding `CCc1ccccc1O`, the “odorant receptor agonist call” value in test [1], in test [2] and in test [3] was “inactive” in each case.

With `CC(=O)OCc1ccc2c(c1)OCO2`, the “odorant receptor agonist call” value in test [1], in test [2] and in test [3] was “inactive” throughout.

Regarding `CCC(C)c1nccnc1OC` (configuration not stated), the “odorant receptor agonist call” value in test [1], in test [2] and in test [3] was “inactive” throughout.

With `CCSCC`, the “odorant receptor agonist call” value in test [1], in test [2] and in test [3] was “inactive” each time.

In the case of `C=CC(C)=CCC=C(C)CCC=C(C)C`, the “odorant receptor agonist call” value in test [1], in test [2] and in test [3] was “inactive” in each case.

For the compound `CCCO`, the “odorant receptor agonist call” value in test [1], in test [2] and in test [3] was “inactive” each time.

For the compound `CCCCCCC(=O)OCCCC`, the “odorant receptor agonist call” value in test [1], in test [2] and in test [3] was “inactive” each time.

On to `COc1cnccn1`, for which the “odorant receptor agonist call” value in test [1], in test [2] and in test [3] was “inactive” throughout.

In the case of `C1CCOCC1`, the “odorant receptor agonist call” value in test [1], in test [2] and in test [3] was “inactive” in each case.

For `CCCCCCC(C)O` (configuration not stated), the “odorant receptor agonist call” value in test [1], in test [2] and in test [3] was “inactive” in each case.

Turning to `CCCCCCCCC=CC=O`, the “odorant receptor agonist call” value in test [1], in test [2] and in test [3] was “inactive” in each case.

Turning to `O=C(OCc1ccccc1)c1ccccc1O`, the “odorant receptor agonist call” value in test [1], in test [2] and in test [3] was “inactive” throughout.

Turning to `Cc1ccccc1OC(=O)C(C)C`, the “odorant receptor agonist call” value in test [1], in test [2] and in test [3] was “inactive” throughout.

Take `OCCc1ccccc1`: the “odorant receptor agonist call” value in test [1], in test [2] and in test [3] was “inactive” in each case.

With `COc1nccnc1C(C)C`, the “odorant receptor agonist call” value in test [1], in test [2] and in test [3] was “inactive” in each case.

With `CCc1nccnc1CC`, the “odorant receptor agonist call” value in test [1], in test [2] and in test [3] was “inactive” each time.

For the compound `CCCCCCCCCCOC(C)=O`, the “odorant receptor agonist call” value in test [1], in test [2] and in test [3] was “inactive” each time.

Take `CCC=CCCCCC=O`: the “odorant receptor agonist call” value in test [1], in test [2] and in test [3] was “inactive” throughout.

Take `CCCCCC(C=O)=Cc1ccccc1`: the “odorant receptor agonist call” value in test [1] and in test [3] was “inactive” throughout. The “odorant receptor agonist call” value in test [2] was “active”.
